According to article PMC7557227 (ACS Omega, 2020):

What was measured:
[1] = biological target: PARP1 (Homo sapiens, UniProt P09874); test: PARP enzymatic assay; type: biochemical; conditions: read-out: IC50 PARP1; dose response 1 nM to 1 mM
[2] = biological target: T1, PARP3 (Homo sapiens, UniProt Q9Y6F1); test: PARP enzymatic assay; type: biochemical; conditions: for PARP3 inhibition at 1 μM: from dose response data; for Inhibition of PARP3, mean (panel): 10 μM, 0 equals no inhibition, 100 total inhibition, N = 5 (Table 5); for IC50: read-out: IC50 PARP3, dose response 1 nM to 1 mM
T1 sequence (Q9Y6F1 1-533): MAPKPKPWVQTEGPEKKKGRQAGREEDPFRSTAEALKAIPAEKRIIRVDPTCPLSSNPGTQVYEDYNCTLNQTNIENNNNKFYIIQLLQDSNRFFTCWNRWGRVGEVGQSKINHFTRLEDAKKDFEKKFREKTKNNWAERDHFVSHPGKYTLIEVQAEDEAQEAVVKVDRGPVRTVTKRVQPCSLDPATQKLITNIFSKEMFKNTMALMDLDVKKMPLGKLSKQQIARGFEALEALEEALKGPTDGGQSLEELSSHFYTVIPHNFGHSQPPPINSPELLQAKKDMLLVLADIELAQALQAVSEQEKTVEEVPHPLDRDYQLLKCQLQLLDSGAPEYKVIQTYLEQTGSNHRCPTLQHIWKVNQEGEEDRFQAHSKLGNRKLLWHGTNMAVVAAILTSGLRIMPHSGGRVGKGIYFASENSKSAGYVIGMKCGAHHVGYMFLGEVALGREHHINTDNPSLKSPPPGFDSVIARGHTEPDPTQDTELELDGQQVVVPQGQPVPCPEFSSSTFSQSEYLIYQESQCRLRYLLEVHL

[3] = biological target: T2, PARP16 (Homo sapiens, UniProt Q8N5Y8); test: Modified PARP enzymatic assay with IRE-1 as substrate, PARP16; type: biochemical; conditions: for IC50: read-out: IC50 PARP16, dose response 1 nM to 1 mM; for PARP16 inhibition at 1 μM: from dose response data; for Selectivity: greater IC50 potency for PARP16 compared with PARP3: ratio of IC50 values, in vitro
T2 sequence (Q8N5Y8 1-322): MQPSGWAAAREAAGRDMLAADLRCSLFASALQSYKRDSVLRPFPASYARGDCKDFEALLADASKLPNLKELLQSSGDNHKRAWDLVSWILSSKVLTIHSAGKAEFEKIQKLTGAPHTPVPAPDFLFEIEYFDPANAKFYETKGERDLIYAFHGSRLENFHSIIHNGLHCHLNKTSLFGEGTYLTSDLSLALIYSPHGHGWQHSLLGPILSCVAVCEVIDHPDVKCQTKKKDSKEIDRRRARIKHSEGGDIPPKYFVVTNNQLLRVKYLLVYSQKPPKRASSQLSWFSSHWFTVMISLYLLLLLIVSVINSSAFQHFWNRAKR

[4] = system: F508del-CFTR in BHK cells; test: HTS F508del-CFTR correction assay; type: cell-based, hamster; conditions: 24 h treatment
[5] = system: F508del-CFTR in BHK cells; conditions: cited from earlier work
[6] = system: PARP2; test: PARP enzymatic assay, PARP2; type: biochemical; conditions: 10 μM; 0 equals no inhibition, 100 total inhibition; N = 5 (Table 5)
In short: (§1)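 Commercial recombinant PARP2, PARP4, PARP-5a and PARP-5b were assayed with a chemiluminescent universal PARP kit on histone-coated strip wells, following the manufacturer's protocol. Anchored histones served as the ADP-ribosylation substrate. Inhibition was read as loss of chemiluminescent signal.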

[7] = biological target: PARP4 (Homo sapiens, UniProt Q9UKK3); test: PARP enzymatic assay, PARP4; type: biochemical; conditions: 10 μM; 0 equals no inhibition, 100 total inhibition; N = 5 (Table 5)
Sequence of PARP4 (Q9UKK3 whole entry, species assumed): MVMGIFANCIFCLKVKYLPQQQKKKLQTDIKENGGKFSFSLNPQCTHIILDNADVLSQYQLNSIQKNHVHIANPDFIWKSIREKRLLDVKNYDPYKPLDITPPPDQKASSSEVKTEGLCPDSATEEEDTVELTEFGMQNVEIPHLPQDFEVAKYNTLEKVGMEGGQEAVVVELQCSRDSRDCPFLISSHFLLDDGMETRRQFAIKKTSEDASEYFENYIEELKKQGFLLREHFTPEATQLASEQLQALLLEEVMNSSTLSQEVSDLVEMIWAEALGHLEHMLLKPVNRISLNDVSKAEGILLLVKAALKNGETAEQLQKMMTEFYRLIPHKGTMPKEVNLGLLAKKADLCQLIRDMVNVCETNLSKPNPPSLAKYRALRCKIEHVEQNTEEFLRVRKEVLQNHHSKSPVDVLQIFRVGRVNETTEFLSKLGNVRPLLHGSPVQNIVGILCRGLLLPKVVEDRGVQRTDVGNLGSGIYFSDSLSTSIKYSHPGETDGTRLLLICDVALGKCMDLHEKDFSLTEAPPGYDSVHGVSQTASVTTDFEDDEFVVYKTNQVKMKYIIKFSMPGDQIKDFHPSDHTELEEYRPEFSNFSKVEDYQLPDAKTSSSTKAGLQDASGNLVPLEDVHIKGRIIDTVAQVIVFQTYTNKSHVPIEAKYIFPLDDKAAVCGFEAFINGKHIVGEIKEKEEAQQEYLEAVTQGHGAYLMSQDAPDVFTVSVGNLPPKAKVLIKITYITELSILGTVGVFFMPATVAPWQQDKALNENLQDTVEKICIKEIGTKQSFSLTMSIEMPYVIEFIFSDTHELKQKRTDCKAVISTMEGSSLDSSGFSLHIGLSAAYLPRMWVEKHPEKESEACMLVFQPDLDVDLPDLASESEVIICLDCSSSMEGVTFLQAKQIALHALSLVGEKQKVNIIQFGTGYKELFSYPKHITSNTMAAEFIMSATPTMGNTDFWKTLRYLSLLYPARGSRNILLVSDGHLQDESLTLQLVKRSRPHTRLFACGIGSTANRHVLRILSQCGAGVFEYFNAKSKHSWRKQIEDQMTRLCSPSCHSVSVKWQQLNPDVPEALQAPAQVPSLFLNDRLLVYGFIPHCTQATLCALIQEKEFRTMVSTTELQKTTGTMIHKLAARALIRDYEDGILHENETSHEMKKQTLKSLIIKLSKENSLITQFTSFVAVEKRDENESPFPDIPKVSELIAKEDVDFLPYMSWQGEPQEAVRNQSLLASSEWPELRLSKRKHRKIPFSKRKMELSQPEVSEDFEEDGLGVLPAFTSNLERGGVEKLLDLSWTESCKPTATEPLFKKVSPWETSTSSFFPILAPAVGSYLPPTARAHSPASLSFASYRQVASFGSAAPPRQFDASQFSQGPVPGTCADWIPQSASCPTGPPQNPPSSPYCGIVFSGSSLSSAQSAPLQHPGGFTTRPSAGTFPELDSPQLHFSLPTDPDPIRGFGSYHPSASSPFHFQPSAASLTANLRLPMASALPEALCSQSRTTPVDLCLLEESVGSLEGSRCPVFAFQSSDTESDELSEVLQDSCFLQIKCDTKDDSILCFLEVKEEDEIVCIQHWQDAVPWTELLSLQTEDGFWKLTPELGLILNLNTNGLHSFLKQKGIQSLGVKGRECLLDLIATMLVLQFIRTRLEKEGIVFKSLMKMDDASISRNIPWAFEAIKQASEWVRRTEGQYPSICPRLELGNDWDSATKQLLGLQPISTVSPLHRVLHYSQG
In short: as §1

[8] = system: PARP5; test: PARP enzymatic assay, PARP5; type: biochemical; conditions: 10 μM; 0 equals no inhibition, 100 total inhibition; N = 5 (Table 5)
In short: as §1

[9] = biological target: T3, TANKYRASE1 (Homo sapiens, UniProt O95271); test: PARP enzymatic assay, TANKYRASE1; type: biochemical; conditions: 10 μM; 0 equals no inhibition, 100 total inhibition; N = 5 (Table 5)
T3 sequence (O95271 1-1327): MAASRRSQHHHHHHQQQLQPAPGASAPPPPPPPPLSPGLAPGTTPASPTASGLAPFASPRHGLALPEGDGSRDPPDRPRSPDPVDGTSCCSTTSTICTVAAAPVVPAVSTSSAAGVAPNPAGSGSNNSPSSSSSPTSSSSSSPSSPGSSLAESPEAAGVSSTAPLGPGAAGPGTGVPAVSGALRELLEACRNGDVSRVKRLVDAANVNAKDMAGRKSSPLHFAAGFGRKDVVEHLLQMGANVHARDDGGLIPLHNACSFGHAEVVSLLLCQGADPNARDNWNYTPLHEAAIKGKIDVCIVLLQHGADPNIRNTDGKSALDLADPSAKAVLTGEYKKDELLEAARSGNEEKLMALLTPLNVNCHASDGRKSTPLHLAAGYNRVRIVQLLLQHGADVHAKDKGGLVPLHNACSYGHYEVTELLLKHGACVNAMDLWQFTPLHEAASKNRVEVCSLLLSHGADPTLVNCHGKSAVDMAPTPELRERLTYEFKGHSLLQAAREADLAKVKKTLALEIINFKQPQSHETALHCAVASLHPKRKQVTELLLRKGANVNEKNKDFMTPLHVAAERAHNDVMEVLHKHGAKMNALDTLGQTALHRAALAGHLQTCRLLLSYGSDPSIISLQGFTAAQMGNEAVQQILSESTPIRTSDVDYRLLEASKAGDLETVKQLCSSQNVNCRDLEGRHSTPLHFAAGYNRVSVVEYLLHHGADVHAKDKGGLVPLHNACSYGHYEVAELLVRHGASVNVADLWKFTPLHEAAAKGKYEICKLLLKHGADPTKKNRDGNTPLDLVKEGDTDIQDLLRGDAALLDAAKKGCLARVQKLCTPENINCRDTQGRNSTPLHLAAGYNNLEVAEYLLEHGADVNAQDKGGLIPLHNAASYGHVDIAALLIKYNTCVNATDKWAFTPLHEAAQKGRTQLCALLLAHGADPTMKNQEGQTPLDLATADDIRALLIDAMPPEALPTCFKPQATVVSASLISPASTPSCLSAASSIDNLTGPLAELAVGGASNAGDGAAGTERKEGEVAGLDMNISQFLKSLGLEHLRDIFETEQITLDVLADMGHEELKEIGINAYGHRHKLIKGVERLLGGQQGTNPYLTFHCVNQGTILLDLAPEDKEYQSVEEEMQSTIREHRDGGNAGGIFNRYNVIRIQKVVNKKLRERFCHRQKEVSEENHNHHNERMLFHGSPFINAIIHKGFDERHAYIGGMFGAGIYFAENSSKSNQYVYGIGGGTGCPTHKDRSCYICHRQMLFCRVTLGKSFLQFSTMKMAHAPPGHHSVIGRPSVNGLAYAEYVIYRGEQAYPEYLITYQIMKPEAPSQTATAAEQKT
In short: (§2)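 Recombinant human PARP-5a (tankyrase 1) and PARP-5b (tankyrase 2) were obtained commercially. Inhibition was measured with a universal chemiluminescent PARP kit according to the manufacturer's protocol. Anchored histone proteins coated on strip wells served as the ADP-ribosylation substrate.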

[10] = biological target: T4, TANKYRASE 2 (Homo sapiens, UniProt Q9H2K2); test: PARP enzymatic assay, TANKYRASE 2; type: biochemical; conditions: 10 μM; 0 equals no inhibition, 100 total inhibition; N = 5 (Table 5)
T4 sequence (Q9H2K2 1-1166): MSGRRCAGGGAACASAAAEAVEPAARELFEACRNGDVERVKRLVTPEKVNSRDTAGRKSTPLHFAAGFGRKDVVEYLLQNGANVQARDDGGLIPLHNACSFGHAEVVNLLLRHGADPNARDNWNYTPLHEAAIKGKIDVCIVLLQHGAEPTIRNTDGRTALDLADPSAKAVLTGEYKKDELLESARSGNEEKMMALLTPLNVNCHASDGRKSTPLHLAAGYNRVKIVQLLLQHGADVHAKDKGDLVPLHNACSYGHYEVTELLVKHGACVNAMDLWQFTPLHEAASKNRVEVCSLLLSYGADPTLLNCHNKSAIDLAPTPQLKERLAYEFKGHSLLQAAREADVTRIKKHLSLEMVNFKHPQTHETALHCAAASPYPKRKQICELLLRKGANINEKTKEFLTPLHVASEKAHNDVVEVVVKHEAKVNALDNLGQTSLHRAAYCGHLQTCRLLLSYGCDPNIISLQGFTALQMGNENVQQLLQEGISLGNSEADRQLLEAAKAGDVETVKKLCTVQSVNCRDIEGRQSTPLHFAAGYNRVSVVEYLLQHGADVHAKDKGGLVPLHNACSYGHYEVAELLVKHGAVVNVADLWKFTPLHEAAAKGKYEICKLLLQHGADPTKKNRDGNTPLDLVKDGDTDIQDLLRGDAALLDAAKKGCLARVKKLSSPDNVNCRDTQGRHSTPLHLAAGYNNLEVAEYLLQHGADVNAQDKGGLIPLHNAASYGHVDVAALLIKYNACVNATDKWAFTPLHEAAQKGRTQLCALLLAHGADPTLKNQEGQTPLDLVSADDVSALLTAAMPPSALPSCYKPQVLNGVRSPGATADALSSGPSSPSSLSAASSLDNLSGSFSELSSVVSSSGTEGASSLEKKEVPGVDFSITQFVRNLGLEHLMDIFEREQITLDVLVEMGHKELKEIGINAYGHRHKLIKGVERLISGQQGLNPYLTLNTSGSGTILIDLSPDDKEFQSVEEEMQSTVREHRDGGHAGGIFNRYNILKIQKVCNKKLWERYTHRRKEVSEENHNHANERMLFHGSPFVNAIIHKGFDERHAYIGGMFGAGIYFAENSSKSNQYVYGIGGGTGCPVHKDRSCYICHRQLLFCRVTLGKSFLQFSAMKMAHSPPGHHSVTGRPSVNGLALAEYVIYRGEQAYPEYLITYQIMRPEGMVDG
In short: as §2

[11] = system: F508del-CFTR in BHK cells; test: FMP functional F508del-CFTR correction assay; type: cell-based, hamster; conditions: 1 μM each, 24 h pretreatment, forskolin + genistein, BHK cells (Figure 2C)
In short: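 BHK cells expressing F508del-CFTR were seeded at 25 000 cells per well and treated with test compound (1 μM) for 24 h, then washed with PBS. Cells were loaded with a voltage-sensitive oxonol-derived FLIPR dye plus quencher in low-chloride gluconate/HEPES buffer (pH 7.4) containing genistein (50 μM) for 5 min at room temperature. Forskolin (10 μM) was added, and the mean initial fluorescence rate (Vmax) was expressed as % of VX809 response.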

[12] = 1 μM each, BHK cells (Figure 2B)
[13] = 10 μM each, BHK cells (Figure 2A)

Sequence of PARP1 (P09874 whole entry): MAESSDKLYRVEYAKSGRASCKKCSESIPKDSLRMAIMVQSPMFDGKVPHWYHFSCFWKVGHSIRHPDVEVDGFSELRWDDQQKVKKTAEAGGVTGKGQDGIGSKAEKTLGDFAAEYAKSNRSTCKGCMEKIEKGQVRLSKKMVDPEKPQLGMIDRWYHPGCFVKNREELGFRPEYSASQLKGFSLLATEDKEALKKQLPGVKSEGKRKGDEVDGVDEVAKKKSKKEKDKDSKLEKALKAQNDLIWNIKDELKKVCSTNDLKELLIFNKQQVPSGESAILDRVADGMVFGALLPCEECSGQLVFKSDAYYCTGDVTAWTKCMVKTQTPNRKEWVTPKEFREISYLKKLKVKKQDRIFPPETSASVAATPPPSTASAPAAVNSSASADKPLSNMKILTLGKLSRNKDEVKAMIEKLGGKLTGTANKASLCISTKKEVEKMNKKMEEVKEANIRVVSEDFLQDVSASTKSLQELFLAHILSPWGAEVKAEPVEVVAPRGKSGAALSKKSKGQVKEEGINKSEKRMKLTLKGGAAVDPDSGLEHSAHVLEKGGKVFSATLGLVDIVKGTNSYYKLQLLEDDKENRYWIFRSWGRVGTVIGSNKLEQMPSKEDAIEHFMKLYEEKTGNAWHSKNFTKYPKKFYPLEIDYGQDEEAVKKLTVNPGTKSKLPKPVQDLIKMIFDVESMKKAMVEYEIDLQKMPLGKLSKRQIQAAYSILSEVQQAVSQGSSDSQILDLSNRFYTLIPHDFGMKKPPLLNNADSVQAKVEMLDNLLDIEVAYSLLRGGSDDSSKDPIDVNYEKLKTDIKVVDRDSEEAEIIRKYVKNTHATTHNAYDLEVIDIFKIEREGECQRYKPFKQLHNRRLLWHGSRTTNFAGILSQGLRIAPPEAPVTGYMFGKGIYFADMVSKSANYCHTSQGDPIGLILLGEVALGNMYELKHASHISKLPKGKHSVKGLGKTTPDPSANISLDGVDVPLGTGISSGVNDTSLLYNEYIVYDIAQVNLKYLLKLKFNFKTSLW

Row | Compound | IC50 [1] [µM] | Increase in relative PARP3/PARP16 IC50 potency compared with latonduine A (1) [2] [fold] | PARP3 inhibition at 1 μM [2] [%] | Inhibition of PARP3, mean (panel) [2] | Selectivity: greater IC50 potency for PARP3 compared with PARP16 ([2]; ratio of IC50 values, in vitro) [fold] | IC50 [2] [µM] | IC50 [3] [µM] | F508del-CFTR corrector activity (surface expression) in HTS assay [4, 12] | F508del-CFTR corrector activity (surface expression) in HTS assay [4, 13] | PARP16 inhibition at 1 μM [3] [%] | Selectivity: greater IC50 potency for PARP16 compared with PARP3 [3] [fold] | EC50 in the F508del-CFTR trafficking screening assay [5] | Selectivity: greater IC50 potency for PARP16 compared with PARP3 ([3]; listed as Latonduine A (1)) | Inhibition of PARP2, mean (panel) [6] | Inhibition of PARP4, mean (panel) [7] | Inhibition of PARP5, mean (panel) [8] | Inhibition of TAN1, mean (panel) [9] | Inhibition of TAN2, mean (panel) [10] | Functional F508del-CFTR correction in FMP assay [11]
1 | O=C1NCC(c2ccccc2)C(O)c2ccccc21 (racemic) [compound 5, (±)-5-hydroxy-4-phenyl-2,3,4,5-tetrahydro-1H-benzo[c]azepin-1-one] | 20.1 | 768 | 39 | 95.6 | 96 | 3.1 | 296 | neither 5 or 6 alone shows corrector activity | neither compound 5 or 6 alone gives F508del-CFTR correction |  |  |  |  |  |  |  |  |  | 
2 | O=C1NCC(c2ccccn2)C(O)c2cc(Cl)c(Cl)cc21 (racemic) [compound 6, (±)-7,8-dichloro-5-hydroxy-4-(pyridin-2-yl)-2,3,4,5-tetrahydro-1H-benzo[c]azepin-1-one] | 17.8 |  |  | 25.8 |  | 74.1 | 0.362 | neither 5 or 6 alone shows corrector activity | neither compound 5 or 6 alone gives F508del-CFTR correction | 81 | 205 |  |  |  |  |  |  |  | 
3 | Nc1nc2c(c(C(=O)O)n1)-c1c([nH]c(Br)c1Br)C(=O)NC2 [compound 2, latonduine B] |  |  |  |  |  |  |  |  |  |  |  | low nanomolar |  |  |  |  |  |  | 
4 | latonduine A [compound 1] | 24.3 |  | 37 | 83.7 |  | 3.4 | 0.427 |  |  | 79 | 8 | low nanomolar | ≈ 8 fold | 21.6 | 18.3 | 9.9 | 11.7 | 10.1 | generates functional CFTR correction
